# T cruzi HTS: inhibitors of intracellular Trypanosoma cruzi | AID 651903 | 22,000 tested, 4.9% active | intracellular Trypanosoma cruzi in host cells, plate reader | activity score (inhibition), % at 5.01 µM; in the data active means activity score above about 55%;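 further: parasites and compound incubated about four days before reading; 0% = median of neutral control wells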
# INS-1E rescue: rescue of cytokine-induced death in INS-1E beta cells | INS-1E cytokine-induced death, ATP luminescence, 48 h; normalised: neutral wells 0, positive control 100 | protection from cytokine-induced ATP loss, % at 10 µM | 20,000 tested, 0.1% active;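 active means mean replicate protection from cytokine-induced ATP loss at least 50% and at least 75% of replicates each reaching 50%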
#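 Assay system – rat INS-1E insulinoma cell line · Quantity – 8000 cells per well · Buffer or medium – RPMI without phenol red, 5% FBS · Schedule – 48 h co-treatment, 10 min post-lysis read · Technique – luminescent ATP assay (CellTiter-Glo)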
# YB-1 expr inh: YB-1 expression inhibition; U2OS, qRT-PCR YB-1 vs CDIP delta delta Cp, 16 h; active compounds read high; zero = DMSO, each unit about twofold; delta delta Cp (YB-1 minus CDIP) (no concentration beside the values); 30,000 tested, 0.37% active;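 active means delta delta Cp rounded down to an integer at or above 3, about 3 SD of DMSO wells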;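 further: higher means less YB-1 transcript or more CDIP transcript relative to DMSO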
# An asterisk follows results filed as active; nt = not tested or not shown. Shown is part of a subset that was picked to be rich in hits.
SMILES,T cruzi HTS,INS-1E rescue,YB-1 expr inh
C[C@@H]1CCCCO[C@@H](CN(C)Cc2ccc(Cl)c(Cl)c2)[C@@H](C)CN([C@H](C)CO)C(=O)c2cc(NS(=O)(=O)c3cccs3)ccc2O1,68*,-53,0.12
C[C@H](CO)N1C[C@H](C)[C@H](CN(C)CC2CC2)Oc2ccc(NC(=O)Nc3ccc(F)cc3)cc2CC1=O,-31,1,0.13
CCOC(=O)CSc1nc2cccnc2s1,nt,nt,-0.56
C=CC(C)(CC/C=C(\C)C(O)CC=C(C)C)OC1OC(CO)C(O)C(O)C1O (stereo not drawn),nt,nt,0.44
COC(=O)CN1C=C(C(=O)OC)C(c2ccc(O)cc2)C(C(=O)OC)=C1,nt,nt,0.22
NC(=O)COc1ccccc1/C=N/NC(=O)CCCCC(=O)NO,-17,5,0.35
CC1(C)CCc2cc(C3SCCS3)ccc2O1,nt,nt,-0.026
C[C@@H]1CN([C@H](C)CO)C(=O)c2cc(NS(=O)(=O)c3ccccc3)ccc2O[C@H]1CN(C)CC1CCCCC1,-3,-3,-0.13
C[C@H](CO)N1C[C@H](C)[C@H](CN(C)S(=O)(=O)c2ccc(Cl)cc2)Oc2ccc(NS(=O)(=O)c3ccccc3)cc2C1=O,62*,nt,0.21
C[C@@H]1CN([C@@H](C)CO)C(=O)c2cc(NC(=O)Nc3ccc(C(F)(F)F)cc3)ccc2O[C@H]1CN(C)S(=O)(=O)c1ccccc1,68*,-28,-0.47
C[C@@H]1CCCCO[C@@H](CN(C)Cc2ccc3c(c2)OCO3)[C@@H](C)CN([C@H](C)CO)C(=O)c2cc(NC(=O)Nc3ccc(C(F)(F)F)cc3)ccc2O1,65*,-16,0.066
C[C@H](CO)N1C[C@H](C)[C@H](CN(C)S(=O)(=O)c2ccc(F)cc2)Oc2ncc(C#Cc3ccc(C(F)(F)F)cc3)cc2C1=O,85*,nt,-0.23
O=C(NO)c1ccc(C(=O)N/N=C/c2ccc(O)c(F)c2)cc1,-8,9,-0.09
C[C@@H]1CN([C@@H](C)CO)C(=O)Cc2cc(NS(=O)(=O)c3ccc(Cl)cc3)ccc2O[C@@H]1CN(C)Cc1ccc(Cl)c(Cl)c1,61*,-17,0.3
C[C@H]1CN([C@@H](C)CO)C(=O)c2cccc(NC(=O)c3ccncc3)c2O[C@@H]1CN(C)C(=O)Nc1cccc2ccccc12,5,8,0.41
O=C(CCCCCCC(=O)Nc1ccccc1O)N/N=C/c1ccccc1O,24,8,0.25
Nc1c(N2CCOCC2)c2ccccc2oc1=O,nt,nt,-0.29
C[C@@H]1CN([C@H](C)CO)C(=O)Cc2cc(NC(=O)Nc3cccc4ccccc34)ccc2O[C@@H]1CN(C)CC1CCCCC1,50,0,0.3
C[C@@H]1CCCCO[C@@H](CN(C)Cc2ccc(C(=O)Nc3ccccc3N)cc2)[C@@H](C)CN([C@H](C)CO)C(=O)c2cc(NS(=O)(=O)c3ccccc3)ccc2O1,46,2,-0.04
COC(=O)CCCCCCC(=O)N/N=C/C[C@H](C)CCC=C(C)C,6,-6,0.17
CCOC(=O)c1cnn(-c2nc(C)cc(C)n2)c1N,nt,nt,-0.12
CCC(C)C(=O)c1c(O)cc2c(c1O)CC(CC=C(C)C)C(C)(C)O2 (stereo not drawn),nt,nt,1.2
Cc1ccc(S(=O)(=O)Nc2ccc3c(c2)C(=O)N([C@H](C)CO)C[C@H](C)[C@H](CN(C)C(=O)CCCN(C)C)OCCCC[C@@H](C)O3)cc1,-12,2,-0.36
COc1ccc(S(=O)(=O)N(C)C[C@H]2Oc3ccc(NC(=O)Nc4ccc(C(F)(F)F)cc4)cc3CC(=O)N([C@H](C)CO)C[C@H]2C)cc1,65*,3,-0.36
C[C@H](CO)N1C[C@H](C)[C@H](CN(C)Cc2ccc(-c3ccccc3)cc2)Oc2ccc(NC(=O)CCCCCC(=O)Nc3ccccc3N)cc2CC1=O,73*,-10,-0.12
SMILES,T cruzi HTS,INS-1E rescue,YB-1 expr inh
COc1cc(C2OCC3C(c4cc(OC)c5c(c4)OCO5)OCC23)cc(OC)c1OC (stereo not drawn),nt,nt,0.86
COc1ccc(Br)cc1/C=N/NC(=O)c1ccc(C(=O)NO)cc1,-3,16,-0.18
COC(=O)CCCCCCC(=O)N/N=C/C=C/c1ccccc1,-14,-3,0.67
C[C@@H]1CN([C@@H](C)CO)C(=O)c2cccc(NC(=O)c3ccncc3)c2O[C@H]1CN(C)CC1CC1,41,11,-0.19
O=c1[nH]c(C2=C(O)Cn3c2nc(=O)c2ccccc23)nc2ccccc12,nt,nt,-0.077
O=C(N/N=C/c1ccccc1C(=O)O)c1ccccc1O,-15,-21,0.29
COCCOC(=O)N1C(=O)[C@@]2(c3cc(C#Cc4ccc(OC)cc4)ccc31)[C@H](C(N)=O)[C@H]1C(=O)O[C@H](c3ccccc3)[C@H](c3ccccc3)N1[C@@H]2c1ccc(OCCO)cc1,nt,nt,-0.32
C[C@H](CO)N1C[C@H](C)[C@H](CN(C)C(=O)Nc2ccccc2)Oc2ncc(-c3cccc(C(F)(F)F)c3)cc2C1=O,64*,nt,0.088
CC(=O)O[C@@H]1CC2C(C)(C)CCC[C@]2(C)C2CC[C@]3(C)C(=CC(=O)O[C@H]3c3ccoc3)[C@@]21C (stereo partly drawn),nt,nt,0.12
COCCOC(=O)N1C(=O)[C@@]2(c3cc(C#Cc4ccc(OC)cc4)ccc31)[C@H](C(N)=O)[C@H]1C(=O)O[C@H](c3ccccc3)[C@H](c3ccccc3)N1[C@@H]2c1ccccc1OCCO,nt,nt,9.5*
Cc1ccc(S(=O)(=O)N(C)C[C@H]2Oc3ccc(NC(=O)Nc4ccc(C(F)(F)F)cc4)cc3C(=O)N([C@@H](C)CO)C[C@H]2C)cc1,64*,-36,0.86
c1ccc(SCCN2CCN(CCSc3ccccc3)CC2)cc1,nt,nt,0.42
C[C@H]1CN([C@@H](C)CO)C(=O)Cc2cc(NC(=O)Nc3ccc(C(F)(F)F)cc3)ccc2O[C@H]1CN(C)Cc1ccc(Oc2ccccc2)cc1,4,-19,-0.43
C[C@@H]1CN([C@@H](C)CO)C(=O)CCCn2nncc2CO[C@H]1CN(C)Cc1ccc(-c2ccccc2)cc1,22,nt,-0.092
C[C@@H]1CN([C@H](C)CO)C(=O)Cc2cc(NC(=O)Nc3ccc4c(c3)OCO4)ccc2O[C@H]1CN(C)Cc1ccc(-c2ccccc2)cc1,72*,-35,-0.35
C[C@H](CO)N1C[C@H](C)[C@H](CN(C)S(=O)(=O)c2cccs2)Oc2ncc(-c3cc4ccccc4o3)cc2C1=O,67*,nt,-0.42
C[C@H]1CN([C@@H](C)CO)C(=O)c2cccc(NC(=O)Nc3ccc(F)cc3)c2O[C@@H]1CN(C)Cc1ccc(C(=O)Nc2ccccc2N)cc1,67*,4,-0.34
CC(C)CC1NC(=O)C2CCCN2C1=O (stereo not drawn),nt,nt,0.41
Cc1nc2c(cnn2-c2ccccc2)c(=O)n1NC(=O)Nc1ccc(Cl)c(Cl)c1,nt,nt,9.9*
C[C@@H]1CN([C@H](C)CO)C(=O)c2cccc(NC(=O)c3ccncc3)c2O[C@@H]1CN(C)Cc1ccc2c(c1)OCO2,-8,-6,0.28
O=C(NCCCCCNC(=O)/C(Cc1ccccc1)=N/O)OCc1ccccc1,nt,nt,0.76

# Screens as filed in PubChem.
